Laboratory results: PubChem BioAssay
Calls of active or inactive are those of the source. Unless noted, no stated cut-off is given here; in the data, active means inhibition above about 30%; inactive means the rest.

Legend:
[1] = Her2 expression decrease, cell viability multiplex – SKBR3 breast tumor cells, AlphaScreen, ATP viability, primary screen (AID 461;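 active means Her2 level under about 52% in both replicate screens, with viability over 70% of control, limit read from the data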;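 on Her2 level: lower value means less Her2 protein in the cells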;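 on viability: percent of carrier control wells set as 100% viability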); conditions: SKBR3 Her2 protein level, 18-24 h, measured here: SKBR3 viability, ATP luminescence, at 10 µM
[2] = target: Receptor tyrosine-protein kinase erbB-2 (Homo sapiens) (UniProt P04626); assay: as above; conditions: 18-24 h, at 10 µM, stronger effect = lower value
[3] = reduced viability of SK-BR-3 breast cancer cells – cell-based, 24 h, human, pilot screen (AID 572;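 active means viability at or below 10% of carrier control in both of two separate runs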;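 further: compound exposure lasted between 18 and 24 h rather than exactly 24 h; 100% = carrier-treated control wells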); conditions: SK-BR-3 viability, CellTiter-Glo luminescence, at 10 µM, stronger effect = lower value
[4] = HUVEC growth inhibition – cell-based, human, primary screen (AID 575;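 active means viability at or below 30% in both replicate assays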;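 further: 100% = median of untreated cell wells with 0.1% DMSO on each plate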); conditions: HUVEC proliferation, CellTiter-Glo luminescence, 72 h; at 10 µM; stronger effect = lower value
In short: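 material = primary HUVEC, no more than 12 passages | input = 1250 cells per well | controls = vehicle and MePR control wells | measured by = CTG luminescence | times = 72 h compound incubation | format = collagen-coated 384-well format | read-out = % viability vs DMSO wells | doses = single 10 µM dose, 0.1% DMSO, from 5x medium stock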

[5] = H69AR cell proliferation blockers – human, duplicate replicates, primary screen (AID 580;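 active means viability at or under a set limit in both replicates, limit being median viability minus 3 SD, cut at about 48% in these data, passing the limit was not always enough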;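 further: 100% = mean luminescence of untreated wells and 0% = no signal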); conditions: H69AR lung tumor cells viability, ATP luminescence, 72 h; at 10 µM; stronger effect = lower value
[6] = MRP1 drug-resistance reversers in H69AR cells – cell-based, doxorubicin co-treatment, pilot screen (AID 601;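 active means viability loss from added drug above about 55%, and viability with drug at most 40%, in both replicates, limit read from the data, passing the limit was not always enough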); conditions: CellTiter-Glo, 72 h, at 10 µM; for differential viability (reversal): stronger effect = higher value
[7] = yeast transport mutant growth inhibition pilot in 384-well plates, post-Golgi transport modulator project (AID 636; in the data active means inhibition above about 31%); conditions: absorbance 615 nm, about 18 h, stronger effect = higher value
[8] = growth suppression of yeast trafficking mutant, preliminary HTS, modulators of trafficking downstream of Golgi apparatus project, 1536-format plate, OD 615 nm (AID 637); conditions: yeast transport mutant growth, absorbance 615 nm, 18 h; stronger effect = higher value
[9] = H69AR cells + 2 uM doxorubicin, measured here: viability with 2 uM doxorubicin, stronger effect = lower value
[10] = H69AR cells, compound alone cytotoxicity

Sequence of Receptor tyrosine-protein kinase erbB-2 (Homo sapiens) (P04626 whole entry, looked up): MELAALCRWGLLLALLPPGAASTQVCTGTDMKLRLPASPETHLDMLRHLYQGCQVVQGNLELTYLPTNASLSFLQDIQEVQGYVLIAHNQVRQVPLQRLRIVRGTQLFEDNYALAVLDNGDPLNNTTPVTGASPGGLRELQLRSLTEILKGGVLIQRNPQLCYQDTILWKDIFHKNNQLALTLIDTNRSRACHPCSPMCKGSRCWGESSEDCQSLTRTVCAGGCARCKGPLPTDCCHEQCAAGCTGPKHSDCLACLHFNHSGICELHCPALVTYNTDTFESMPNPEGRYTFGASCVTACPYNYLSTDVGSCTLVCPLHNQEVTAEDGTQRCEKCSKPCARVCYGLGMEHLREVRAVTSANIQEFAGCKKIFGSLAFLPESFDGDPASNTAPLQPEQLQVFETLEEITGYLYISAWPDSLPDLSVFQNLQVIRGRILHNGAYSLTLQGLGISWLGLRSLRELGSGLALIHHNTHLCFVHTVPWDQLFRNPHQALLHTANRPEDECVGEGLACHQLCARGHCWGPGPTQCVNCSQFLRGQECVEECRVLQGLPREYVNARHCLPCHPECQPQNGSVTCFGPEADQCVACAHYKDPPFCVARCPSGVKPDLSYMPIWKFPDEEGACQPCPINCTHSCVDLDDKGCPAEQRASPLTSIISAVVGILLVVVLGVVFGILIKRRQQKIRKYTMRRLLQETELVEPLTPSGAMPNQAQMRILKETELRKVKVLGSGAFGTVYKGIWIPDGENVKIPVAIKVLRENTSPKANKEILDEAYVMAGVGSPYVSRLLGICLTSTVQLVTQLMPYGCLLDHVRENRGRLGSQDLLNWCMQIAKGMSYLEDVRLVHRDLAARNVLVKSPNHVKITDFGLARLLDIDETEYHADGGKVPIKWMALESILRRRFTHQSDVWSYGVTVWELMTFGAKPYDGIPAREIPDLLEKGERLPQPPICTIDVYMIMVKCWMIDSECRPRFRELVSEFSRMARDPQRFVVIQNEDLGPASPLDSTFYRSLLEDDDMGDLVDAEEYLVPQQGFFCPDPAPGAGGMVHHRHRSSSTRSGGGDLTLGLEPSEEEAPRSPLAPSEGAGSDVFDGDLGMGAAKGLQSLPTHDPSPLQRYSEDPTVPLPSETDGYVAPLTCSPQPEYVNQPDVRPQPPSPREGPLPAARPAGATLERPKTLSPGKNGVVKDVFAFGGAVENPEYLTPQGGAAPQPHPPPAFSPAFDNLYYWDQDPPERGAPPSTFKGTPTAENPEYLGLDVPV

SMILES | viability [1] [%] | Her2 level [2] | viability [3] | viability [4] | viability [5] | differential viability (reversal) ([6]; H69AR cells + 2 uM doxorubicin) | viability [6, 9] [%] | viability [6, 10] [%] | inhibition [7] | inhibition [8]
CCOc1cc(-c2nc3ccccn3c2NCC2CCCO2)ccc1O (stereo not given) | 69.5 | 111% (inactive) | 69.5% (inactive) | 88.7% (inactive) | 40.7% (active) | 5.11% (inactive) | 35.6 | 40.7 | 4.27% (inactive) | 24% (inactive)
CCCc1cn(S(=O)(=O)c2ccc(OC)cc2OC)nc1N | 98 | 84.5% (inactive) | 98% (inactive) | 92.8% (inactive) | 92.4% (inactive) | 3.72% (inactive) | 88.7 | 92.4 | -7.2% (inactive) | 0% (inactive)
O=c1[nH]c2cccnc2n1Cc1ccco1 | 90 | 88% (inactive) | 90% (inactive) | 107% (inactive) | 97.5% (inactive) | 13.8% (inactive) | 83.8 | 97.5 | -4.32% (inactive) | 0.83% (inactive)
COC(=O)c1sccc1NC(=O)c1csc(C)c1 | 87 | 20% (active) | 87% (inactive) | 60.8% (inactive) | 69.1% (inactive) | 2.06% (inactive) | 67.1 | 69.1 | -3.64% (inactive) | -0.66% (inactive)
CCn1nccc1C(=O)Nc1cc(Cl)ccc1Cl | 102 | 97.5% (inactive) | 102% (inactive) | 89.3% (inactive) | 112% (inactive) | 24.9% (inactive) | 86.7 | 112 | -5.66% (inactive) | -2% (inactive)
C=C(C)Cn1c(N2CCN(CC)CC2)nc2c1c(=O)[nH]c(=O)n2C | 99.5 | 99.5% (inactive) | 99.5% (inactive) | 80% (inactive) | 85.7% (inactive) | -1.74% (inactive) | 87.5 | 85.7 | -1.07% (inactive) | 6.39% (inactive)
Oc1cnc2ccccc2c1CN1CCOCC1 | 98.5 | 92% (inactive) | 98.5% (inactive) | 113% (inactive) | 101% (inactive) | -2.39% (inactive) | 104 | 101 | -3.16% (inactive) | -0.16% (inactive)
CCC(C)(C)NC(=O)C(c1ccco1)N(C(=O)Cn1nnc2ccccc21)c1ccc2c(c1)OCO2 (stereo not given) | 92.5 | 85% (inactive) | 92.5% (inactive) | 78.1% (inactive) | 105% (inactive) | 18.9% (inactive) | 85.9 | 105 | -0.53% (inactive) | -1.13% (inactive)
COc1ccc(NC(=O)c2cc(C)on2)cc1OC | 110 | 93% (inactive) | 110% (inactive) | 104% (inactive) | 96.7% (inactive) | 8.07% (inactive) | 88.6 | 96.7 | -5.87% (inactive) | 3.28% (inactive)
O=C(Cc1c(O)c2ccccc2[nH]c1=O)NCc1ccc(F)cc1 | 121 | 87.5% (inactive) | 121% (inactive) | 90.5% (inactive) | 91.3% (inactive) | 2.8% (inactive) | 88.5 | 91.3 | -4.87% (inactive) | 10% (inactive)
O=S(=O)(NCC(c1cccnc1)N1CCN(c2ccccc2)CC1)c1cc(F)ccc1F (stereo not given) | 98.5 | 87% (inactive) | 98.5% (inactive) | 81.5% (inactive) | 86.4% (inactive) | -8.3% (inactive) | 94.7 | 86.4 | 5.19% (inactive) | 92% (active)
Cc1ccccc1N(CC(=O)NCC1CCCO1)C(=O)C1(C)CC(=O)N=C2C=CC=CN21 (stereo not given) | 96 | 96.5% (inactive) | 96% (inactive) | 104% (inactive) | 98.7% (inactive) | -1.7% (inactive) | 100 | 98.7 | -1.05% (inactive) | -10.5% (inactive)
COCCn1c(SCC(=O)Nc2nnc(C)s2)nnc1-c1c[nH]c2ccccc12 | 104 | 84% (inactive) | 104% (inactive) | 111% (inactive) | 103% (inactive) | 14.8% (inactive) | 88.6 | 103 | -1.71% (inactive) | -6% (inactive)
CCCOc1nc(N)c(C#N)c(-c2ccccc2F)c1C#N | 98.5 | 114% (inactive) | 98.5% (inactive) | 82.6% (inactive) | 89.7% (inactive) | 29% (inactive) | 60.7 | 89.7 | -2.53% (inactive) | -9.52% (inactive)
COc1ccc2[nH]c(=O)c(CNC3CCCCC3)cc2c1 | 101 | 93% (inactive) | 101% (inactive) | 115% (inactive) | 89.5% (inactive) | 5% (inactive) | 84.5 | 89.5 | -4.16% (inactive) | 0.5% (inactive)
O=C(CSc1nnc2scc(-c3ccccc3)n12)N1CCN(Cc2ccccc2)CC1 | 89 | 97.5% (inactive) | 89% (inactive) | 103% (inactive) | 78.5% (inactive) | 8.52% (inactive) | 70 | 78.5 | -5.66% (inactive) | -0.32% (inactive)
Cc1cc(C)n2nc3nc(N4CCCCC4)nc(-c4ccco4)c3c2n1 | 81.5 | 81% (inactive) | 81.5% (inactive) | 79.5% (inactive) | 80.2% (inactive) | -2.63% (inactive) | 82.8 | 80.2 | -4.53% (inactive) | -5.16% (inactive)
O=C(NC1CCCC1)c1c[nH]c2ccc(F)cc2c1=O | 97.5 | 90.5% (inactive) | 97.5% (inactive) | 92.6% (inactive) | 92% (inactive) | 9.81% (inactive) | 82.1 | 92 | -5.41% (inactive) | -3.67% (inactive)
O=C(NC1CCCCC1)C1CC(O)CN1C(=O)OCc1ccccc1 (stereo not given) | 88 | 93% (inactive) | 88% (inactive) | 110% (inactive) | 93.4% (inactive) | 9.51% (inactive) | 83.9 | 93.4 | 0.13% (inactive) | -3.09% (inactive)
Cc1cc(C)c(NC(=O)C2CSCCS2)c(C)c1 (stereo not given) | 90 | 79.5% (inactive) | 90% (inactive) | 99.7% (inactive) | 100% (inactive) | 14.1% (inactive) | 85.9 | 100 | -3.82% (inactive) | -7.17% (inactive)
Cc1csc(NC(=O)CCCSc2nc3ccccc3s2)n1 | 100 | 71% (inactive) | 100% (inactive) | 62.9% (inactive) | 96% (inactive) | 0.115% (inactive) | 95.9 | 96 | -5.87% (inactive) | 5.57% (inactive)
Cc1ccc(-c2ccc(=O)n(CCC(=O)NCc3ccccn3)n2)cc1 | 94.5 | 84% (inactive) | 94.5% (inactive) | 89.3% (inactive) | 84.3% (inactive) | -1.96% (inactive) | 86.2 | 84.3 | -3.95% (inactive) | 0.81% (inactive)
CC(=O)c1ccc(OC(=O)c2cccs2)cc1 | 86 | 94.5% (inactive) | 86% (inactive) | 94.1% (inactive) | 105% (inactive) | -5.42% (inactive) | 110 | 105 | -3.11% (inactive) | 3.61% (inactive)
COC(=O)CCN1CCC(C(N)=O)CC1 | 100 | 113% (inactive) | 100% (inactive) | 102% (inactive) | 100% (inactive) | 15% (inactive) | 85.1 | 100 | -6.8% (inactive) | 2.46% (inactive)
O=C(CCc1nc2ccccc2s1)OCC(=O)N1CCN(C(=O)c2ccco2)CC1 | 117 | 93.5% (inactive) | 117% (inactive) | 91.1% (inactive) | 90.5% (inactive) | 3.61% (inactive) | 86.8 | 90.5 | -5.41% (inactive) | -0.48% (inactive)
CC(C)CC(c1nnnn1CC1CCCO1)N1CCN(Cc2ccc3c(c2)OCO3)CC1 (stereo not given) | 86.5 | 70% (inactive) | 86.5% (inactive) | 90% (inactive) | 96.7% (inactive) | 8.46% (inactive) | 88.2 | 96.7 | -6.08% (inactive) | -9.34% (inactive)
CC(C)(C)n1ncc2c(=O)n(CC(=O)c3ccccc3)cnc21 | 95 | 84% (inactive) | 95% (inactive) | 80.2% (inactive) | 84.2% (inactive) | -2.76% (inactive) | 86.9 | 84.2 | -0.39% (inactive) | -3.23% (inactive)
Cc1ccc(NC(=O)c2ccccc2O)cc1 | 93.5 | 87.5% (inactive) | 93.5% (inactive) | 86.9% (inactive) | 89.2% (inactive) | -0.22% (inactive) | 89.4 | 89.2 | -1.49% (inactive) | -2.7% (inactive)
